In brackets after ≈: the same amount, converted by molar mass.
Columns and labels:
Candida albicans [1] = test: Antifungal activity against Candida albicans ATCC 10231 after 48 hrs by broth dilution method; format: functional; settings: ATCC 10231, 48 h
Candida albicans [2] = test: Antifungal activity against Candida albicans ATCC 64124 after 48 hrs by broth dilution method; format: functional; settings: Candida albicans, ATCC 64124, 48 h
In short: (§1)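 CLSI M27-A3 broth microdilution with minor modifications. Overnight YPD culture grown at 35 °C, 200 rpm, adjusted to OD600 0.12, diluted in RPMI 1640 buffered to pH 7.0 with 0.165 M MOPS to a final 1–2 × 10^3 CFU/mL. Test compounds at 0.015–31.3 µg/mL, 48 h at 35 °C, DMSO <1.25%. […] Triplicate.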

Candida albicans [3] = test: Antifungal activity against itraconazole and fluconazole susceptible Candida albicans ATCC MYA-2876 after 48 hrs by broth dilution method; format: functional; settings: Candida albicans, ATCC MYA-2876, 48 h
Candida albicans [4] = test: Antifungal activity against itraconazole and fluconazole resistant Candida albicans ATCC 90819 after 48 hrs by broth dilution method; format: functional; settings: Candida albicans, ATCC 90819, 48 h; in short: as §1
Candida albicans [5] = test: Antifungal activity against itraconazole and fluconazole susceptible Candida albicans ATCC MYA-2310 after 48 hrs by broth dilution method; format: functional; settings: Candida albicans, ATCC MYA-2310, 48 h
Candida albicans [6] = test: Antifungal activity against itraconazole and fluconazole resistant Candida albicans ATCC MYA-1237 after 48 hrs by broth dilution method; format: functional; settings: Candida albicans, ATCC MYA-1237, 48 h; in short: as §1
Candida albicans [7] = test: Antifungal activity against itraconazole and fluconazole resistant Candida albicans ATCC MYA-1003 after 48 hrs by broth dilution method; format: functional; settings: Candida albicans, ATCC MYA-1003, 48 h; in short: as §1
Nakaseomyces glabratus = test: Antifungal activity against Candida glabrata ATCC 2001 after 48 hrs by broth dilution method; format: functional, CBS 138; settings: Nakaseomyces glabratus, CBS 138, 48 h
Pichia kudriavzevii = test: Antifungal activity against Candida krusei ATCC 6258 after 48 hrs by broth dilution method; format: functional; settings: Pichia kudriavzevii, ATCC 6258, 48 h
In short: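 Yeasts tested per CLSI M27-A3 with minor changes. An overnight YPD culture (35 °C, 200 rpm) was adjusted to OD600 0.12 and diluted in MOPS-buffered RPMI 1640 (pH 7.0) to a final 1–2 × 10^3 CFU/mL. Compounds 0.015–31.3 µg/mL, DMSO <1.25%.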

Candida parapsilosis = test: Antifungal activity against Candida parapsilosis ATCC 22019 after 48 hrs by broth dilution method; format: functional; settings: Lodderomyces parapsilosis, ATCC 22019, 48 h
Aspergillus flavus = test: Antifungal activity against Aspergillus flavus ATCC MYA-3631 after 48 hrs by broth dilution method; format: functional; settings: ATCC MYA-3631, 48 h
Aspergillus nidulans = test: Antifungal activity against Aspergillus nidulans ATCC 38163 after 48 hrs by broth dilution method; format: functional; settings: Aspergillus nidulans, ATCC 38163, 48 h
In short: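 A. nidulans run per CLSI M38-A2. PDA spores were filtered through glass wool and counted by hemocytometer. Test range 0.03–31.3 µg/mL in MOPS-buffered RPMI 1640 (pH 7.0), final 5 × 10^5 CFU/mL.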

Aspergillus terreus = test: Antifungal activity against Aspergillus terreus ATCC MYA-3633 after 48 hrs by broth dilution method; format: functional; settings: Aspergillus terreus, ATCC MYA-3633, 48 h
In short: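 Molds tested per CLSI M38-A2. Spores were harvested from sporulating PDA cultures by filtering through glass wool and counted on a hemocytometer. Serial dilutions (0.03–31.3 µg/mL) were made in RPMI 1640 buffered to pH 7.0 with 0.165 M MOPS, final inoculum 5 × 10^5 CFU/mL.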

| SMILES | MIC (Candida albicans [1]) | MIC (Candida albicans [2]) | MIC (Candida albicans [3]) | MIC (Candida albicans [4]) | MIC (Candida albicans [5]) | MIC (Candida albicans [6]) | MIC (Candida albicans [7]) | MIC (Nakaseomyces glabratus) | MIC (Pichia kudriavzevii) | MIC (Candida parapsilosis) | MIC (Aspergillus flavus) | MIC (Aspergillus nidulans) | MIC (Aspergillus terreus) |
| --- | --- | --- | --- | --- | --- | --- | --- | --- | --- | --- | --- | --- | --- |
| CCCCCCCCCCN1CCNCC1 | 68.9 µM (≈ 15.6 µg/mL) | 68.9 µM (≈ 15.6 µg/mL) | 68.9 µM (≈ 15.6 µg/mL) | 68.9 µM (≈ 15.6 µg/mL) | 68.9 µM (≈ 15.6 µg/mL) | 68.9 µM (≈ 15.6 µg/mL) | 68.9 µM (≈ 15.6 µg/mL) | 34.5 µM (≈ 7.81 µg/mL) | 34.5 µM (≈ 7.81 µg/mL) | 68.9 µM (≈ 15.6 µg/mL) | 138 µM (≈ 31.3 µg/mL) | 68.9 µM (≈ 15.6 µg/mL) | 68.9 µM (≈ 15.6 µg/mL) |
| OC(CNCCN1CCOCC1)(Cn1cncn1)c1ccc(F)cc1F (configuration not stated) | 85.2 µM (≈ 31.3 µg/mL) | 85.2 µM (≈ 31.3 µg/mL) | 85.2 µM (≈ 31.3 µg/mL) | > 85.2 µM | > 85.2 µM | 85.2 µM (≈ 31.3 µg/mL) | > 85.2 µM | 85.2 µM (≈ 31.3 µg/mL) | > 85.2 µM | 85.2 µM (≈ 31.3 µg/mL) | > 85.2 µM | > 85.2 µM | > 85.2 µM |
| CCCCCCCCCCCN1CCN(CC(O)(Cn2cncn2)c2ccc(F)cc2F)CC1 (configuration not stated) | 4.1 µM (≈ 1.96 µg/mL) | 32.8 µM (≈ 15.7 µg/mL) | 16.4 µM (≈ 7.83 µg/mL) | 32.8 µM (≈ 15.7 µg/mL) | 32.8 µM (≈ 15.7 µg/mL) | 32.8 µM (≈ 15.7 µg/mL) | 32.8 µM (≈ 15.7 µg/mL) | 8.2 µM (≈ 3.92 µg/mL) | 4.1 µM (≈ 1.96 µg/mL) | 0.5 µM (≈ 0.239 µg/mL) | 4.1 µM (≈ 1.96 µg/mL) | 4.1 µM (≈ 1.96 µg/mL) | 4.1 µM (≈ 1.96 µg/mL) |
| CN1CCNCC1 [METHYLPIPERAZINE] | > 312 µM | > 312 µM | > 312 µM | > 312 µM | > 312 µM | > 312 µM | > 312 µM | > 312 µM | > 312 µM | > 312 µM | > 312 µM | > 312 µM | > 312 µM |
| CCCCCCCCCCCCCCN1CCN(CC(O)(Cn2cncn2)c2ccc(F)cc2F)CC1 (configuration not stated) | 3.8 µM (≈ 1.97 µg/mL) | 60.2 µM (≈ 31.3 µg/mL) | 15 µM (≈ 7.8 µg/mL) | 3.8 µM (≈ 1.97 µg/mL) | 7.5 µM (≈ 3.9 µg/mL) | 7.5 µM (≈ 3.9 µg/mL) | 3.8 µM (≈ 1.97 µg/mL) | > 60.2 µM | 1.9 µM (≈ 0.987 µg/mL) | > 60.2 µM | 0.9 µM (≈ 0.468 µg/mL) | 3.8 µM (≈ 1.97 µg/mL) | 1.9 µM (≈ 0.987 µg/mL) |
| CCCCCN1CCNCC1 | > 200 µM | > 200 µM | > 200 µM | > 200 µM | > 200 µM | > 200 µM | > 200 µM | > 200 µM | > 200 µM | > 200 µM | > 200 µM | > 200 µM | > 200 µM |
| Fc1ccc(C2(Cn3cncn3)CO2)c(F)c1 (configuration not stated) | > 132 µM | > 132 µM | > 132 µM | > 132 µM | > 132 µM | > 132 µM | > 132 µM | > 132 µM | > 132 µM | > 132 µM | > 132 µM | > 132 µM | > 132 µM |
| CCCCCCCCN1CCNCC1 | > 158 µM | > 158 µM | > 158 µM | > 158 µM | > 158 µM | > 158 µM | > 158 µM | > 158 µM | > 158 µM | > 158 µM | > 158 µM | > 158 µM | > 158 µM |
| CCCCCCCCCN1CCN(CC(O)(Cn2cncn2)c2ccc(F)cc2F)CC1 (configuration not stated) | 2.2 µM (≈ 0.989 µg/mL) | 17.6 µM (≈ 7.91 µg/mL) | 8.8 µM (≈ 3.96 µg/mL) | 17.6 µM (≈ 7.91 µg/mL) | 35.2 µM (≈ 15.8 µg/mL) | 35.2 µM (≈ 15.8 µg/mL) | 35.2 µM (≈ 15.8 µg/mL) | 8.8 µM (≈ 3.96 µg/mL) | 2.2 µM (≈ 0.989 µg/mL) | 0.55 µM (≈ 0.247 µg/mL) | 1.1 µM (≈ 0.495 µg/mL) | 2.2 µM (≈ 0.989 µg/mL) | 4.4 µM (≈ 1.98 µg/mL) |
| CC[C@H](C)C[C@H](C)CCCCCCCCC(=O)N[C@H]1C[C@@H](O)[C@@H](NCCN)NC(=O)[C@@H]2[C@@H](O)CCN2C(=O)[C@H]([C@H](O)CCN)NC(=O)[C@H]([C@H](O)[C@@H](O)c2ccc(O)cc2)NC(=O)[C@@H]2C[C@@H](O)CN2C(=O)[C@H]([C@@H](C)O)NC1=O [CASPOFUNGIN] | 0.8 µM (≈ 0.875 µg/mL) | 0.2 µM (≈ 0.219 µg/mL) | 0.05 µM (≈ 0.0547 µg/mL) | 0.1 µM (≈ 0.109 µg/mL) | 0.1 µM (≈ 0.109 µg/mL) | 0.2 µM (≈ 0.219 µg/mL) | 0.4 µM (≈ 0.437 µg/mL) | 0.05 µM (≈ 0.0547 µg/mL) | 0.4 µM (≈ 0.437 µg/mL) | 1.6 µM (≈ 1.75 µg/mL) | > 25.8 µM | > 25.8 µM | > 25.8 µM |
| CCCCCCCCCCCCCCN1CCOCC1 | > 110 µM | > 110 µM | > 110 µM | > 110 µM | > 110 µM | > 110 µM | > 110 µM | > 110 µM | > 110 µM | > 110 µM | > 110 µM | > 110 µM | > 110 µM |
| OC(CN1CCOCC1)(Cn1cncn1)c1ccc(F)cc1F (configuration not stated) | > 96.5 µM | > 96.5 µM | > 96.5 µM | 12 to 96.5 µM (≈ 3.89 to 31.3 µg/mL) | 24 to 96.5 µM (≈ 7.78 to 31.3 µg/mL) | > 96.5 µM | 96.5 µM (≈ 31.3 µg/mL) | 96.5 µM (≈ 31.3 µg/mL) | > 96.5 µM | > 96.5 µM | 24 µM (≈ 7.78 µg/mL) | 6 µM (≈ 1.95 µg/mL) | 48.1 µM (≈ 15.6 µg/mL) |
| CCCCCCCCCN1CCNCC1 | 147 µM (≈ 31.3 µg/mL) | > 147 µM | > 147 µM | 147 µM (≈ 31.3 µg/mL) | 147 µM (≈ 31.3 µg/mL) | 147 µM (≈ 31.3 µg/mL) | > 147 µM | 147 µM (≈ 31.3 µg/mL) | 147 µM (≈ 31.3 µg/mL) | > 147 µM | 147 µM (≈ 31.3 µg/mL) | > 147 µM | > 147 µM |
| CCCCCCCCCCCN1CCNCC1 | 32.4 µM (≈ 7.79 µg/mL) | 32.4 µM (≈ 7.79 µg/mL) | 64.8 µM (≈ 15.6 µg/mL) | 32.4 µM (≈ 7.79 µg/mL) | 32.4 µM (≈ 7.79 µg/mL) | 32.4 µM (≈ 7.79 µg/mL) | 64.8 µM (≈ 15.6 µg/mL) | 32.4 µM (≈ 7.79 µg/mL) | 32.4 µM (≈ 7.79 µg/mL) | 32.4 µM (≈ 7.79 µg/mL) | 130 µM (≈ 31.2 µg/mL) | 64.8 µM (≈ 15.6 µg/mL) | 64.8 µM (≈ 15.6 µg/mL) |

Source: ChEMBL document CHEMBL4024783, “Alkylated Piperazines and Piperazine-Azole Hybrids as Antifungal Agents” (J Med Chem, 2018)
